Here are results for 3 compounds from ChEMBL document CHEMBL4251609, “Substrate-derived triazolo- and azapeptides as inhibitors of cathepsins K and S” (Eur J Med Chem, 2018).

The source made the active and inactive calls. No cut-off for these calls is given here.

For test [1], the target named is Cathepsin S (Mus musculus) (UniProt O70370). In words: Inhibition of cathepsin S in C57/Bl6 mouse spleen lysate using Z-Val-Leu-Arg-AMC as substrate at 100 uM preincubated for 30 mins followed by substrate addition. The test is classed as subcellular.
For test [2], the target named is Cathepsin B (Mus musculus) (UniProt P10605). As to the kind of experiment: Inhibition of cathepsin B in C57/Bl6 mouse spleen lysate using Z-Arg-Arg-AMC as substrate at 100 uM preincubated for 30 mins followed by substrate addition. The test is classed as subcellular.
Cathepsin B (Mus musculus), sequence (P10605 80-333 limits assumed): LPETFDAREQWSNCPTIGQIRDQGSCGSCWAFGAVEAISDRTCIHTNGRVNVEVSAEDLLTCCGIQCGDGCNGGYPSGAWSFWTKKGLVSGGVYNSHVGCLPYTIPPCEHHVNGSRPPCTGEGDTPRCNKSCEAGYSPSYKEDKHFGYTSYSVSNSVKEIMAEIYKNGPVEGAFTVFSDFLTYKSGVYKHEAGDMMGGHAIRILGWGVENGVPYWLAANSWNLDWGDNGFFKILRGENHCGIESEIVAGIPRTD
Test [3] has as its target T1, Cathepsin K (Homo sapiens) (UniProt P43235).
T1 sequence (whole entry): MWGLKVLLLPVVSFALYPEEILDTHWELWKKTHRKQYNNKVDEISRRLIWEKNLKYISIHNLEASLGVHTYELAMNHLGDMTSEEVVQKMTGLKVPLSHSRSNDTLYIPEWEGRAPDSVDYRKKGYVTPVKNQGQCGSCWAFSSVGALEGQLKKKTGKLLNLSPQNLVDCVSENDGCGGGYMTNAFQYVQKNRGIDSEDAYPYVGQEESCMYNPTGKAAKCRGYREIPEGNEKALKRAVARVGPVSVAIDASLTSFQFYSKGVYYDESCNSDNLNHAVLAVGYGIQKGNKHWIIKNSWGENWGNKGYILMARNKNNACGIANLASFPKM
As to the kind of experiment: Inhibition of human cathepsin K […] activity assessed as normalized bradykinin equivalents ratio at 1 uM pre-incubated for 15 mins before bradykinin substrate addition by competitive enzyme immunoassay (reference value: <0.5%). Set-up: scale not given: the % may be the effect or the level left.

Test [4] concerns the target T1, Cathepsin K (Homo sapiens). As to the kind of experiment: Inhibition of human cathepsin K […] activity assessed as normalized bradykinin equivalents ratio at 1 uM pre-incubated for 15 mins before kallidin substrate addition by competitive enzyme immunoassay (reference value: <0.5%). Also noted: scale not given: the % may be the effect or the level left.
The target of the next test is Trypsin (Homo sapiens) (UniProt P07477+P07478+P35030). As to the kind of experiment: Inhibition of trypsin (unknown origin) incubated for 30 mins using Abz-Thr-Pro-Arg-Ser-Ala-Leu-Gln-EDDnp substrate. The test is classed as protein assay.
For another test, the species on record is Homo sapiens. As to the kind of experiment: Inhibition of chymotrypsin (unknown origin) incubated for 30 mins using Abz-Thr-Pro-Phe-Ser-Gly-Gln-EDDnp substrate.
For test [5], the target named is T2, Neutrophil elastase (Homo sapiens) (UniProt P08246).
T2 sequence (whole entry): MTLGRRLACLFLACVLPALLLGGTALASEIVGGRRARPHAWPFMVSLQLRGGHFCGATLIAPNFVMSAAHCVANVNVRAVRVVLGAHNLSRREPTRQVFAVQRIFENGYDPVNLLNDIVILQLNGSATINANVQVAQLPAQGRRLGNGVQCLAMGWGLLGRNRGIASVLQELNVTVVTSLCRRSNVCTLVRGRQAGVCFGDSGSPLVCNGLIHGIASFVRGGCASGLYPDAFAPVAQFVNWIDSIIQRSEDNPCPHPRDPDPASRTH
As to the kind of experiment: Inhibition of human neutrophil elastase incubated for 30 mins using Abz-Ala-Pro-Glu-Glu-Ile-Met-Arg-Arg-Gln-(3-NO2-Tyr) substrate.

Test [6] addresses 72 kDa type IV collagenase (Homo sapiens) (UniProt P08253). In words: Inhibition of human recombinant MMP-2 expressed in CHO cells incubated for 30 mins by Mca-Arg-Pro-Pro-Gly-Phe-Ser-Ala-Phe-Lys(Dnp) substrate. Format: cell-based.
For test [7], the target named is Cathepsin D (Homo sapiens) (UniProt P07339). As to the kind of experiment: Inhibition of human cathepsin D incubated for 30 mins using Mca-Gly-Lys-Pro-Ile-Leu-Phe-Phe-Arg-Leu-Lys(Dnp)-D-Arg-NH2 substrate.
Cathepsin D (Homo sapiens), sequence (P07339 65-162 limits assumed): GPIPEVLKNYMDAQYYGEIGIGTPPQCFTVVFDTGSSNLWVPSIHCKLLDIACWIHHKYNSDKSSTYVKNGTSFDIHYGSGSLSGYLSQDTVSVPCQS
Cathepsin D (Homo sapiens), sequence (P07339 169-412 limits assumed): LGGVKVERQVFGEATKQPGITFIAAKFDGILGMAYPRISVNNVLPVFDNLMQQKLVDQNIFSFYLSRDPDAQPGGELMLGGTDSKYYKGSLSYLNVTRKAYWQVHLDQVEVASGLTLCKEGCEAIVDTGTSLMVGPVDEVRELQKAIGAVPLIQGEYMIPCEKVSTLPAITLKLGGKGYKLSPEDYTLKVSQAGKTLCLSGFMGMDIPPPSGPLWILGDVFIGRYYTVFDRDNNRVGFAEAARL
Test [8] addresses T3, Pro-cathepsin H (Homo sapiens) (UniProt P09668).
T3 sequence (whole entry): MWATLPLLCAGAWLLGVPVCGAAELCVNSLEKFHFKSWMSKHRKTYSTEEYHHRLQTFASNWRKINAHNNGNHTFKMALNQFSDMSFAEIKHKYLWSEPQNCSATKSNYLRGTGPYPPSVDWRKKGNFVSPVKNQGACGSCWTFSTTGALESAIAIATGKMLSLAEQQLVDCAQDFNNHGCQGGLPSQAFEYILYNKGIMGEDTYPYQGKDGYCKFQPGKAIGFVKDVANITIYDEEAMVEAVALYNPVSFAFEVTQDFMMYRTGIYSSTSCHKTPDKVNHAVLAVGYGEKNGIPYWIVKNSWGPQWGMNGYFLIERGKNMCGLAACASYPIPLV
As to the kind of experiment: Inhibition of human cathepsin H using fluorogenic AMC-derived peptide substrate assessed as reduction in residual activity preincubated for 30 mins followed by substrate addition.

In test [9] the target is Cathepsin B (Homo sapiens) (UniProt P07858). In words: Inhibition of human cathepsin B.
Test [10] has as its target T1, Cathepsin K (Homo sapiens). As to the kind of experiment: Inhibition of human cathepsin K using fluorogenic AMC-derived peptide substrate assessed as reduction in residual activity preincubated for 30 mins followed by substrate addition.
Test [11] has as its target T4, Procathepsin L (Homo sapiens, UniProt P07711). In words: Inhibition of human cathepsin L using fluorogenic AMC-derived peptide substrate assessed as reduction in residual activity preincubated for 30 mins followed by substrate addition.
Target sequence in this assay (P07711 114-333 limits assumed): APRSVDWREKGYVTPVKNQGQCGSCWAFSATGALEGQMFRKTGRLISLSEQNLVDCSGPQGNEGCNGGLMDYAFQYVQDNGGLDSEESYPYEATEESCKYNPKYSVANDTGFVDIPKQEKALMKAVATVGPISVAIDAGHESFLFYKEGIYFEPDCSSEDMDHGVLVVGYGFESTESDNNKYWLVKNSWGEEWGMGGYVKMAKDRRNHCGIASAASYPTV
Test [12] concerns the target T5, Cathepsin S (Homo sapiens, UniProt P25774). As to the kind of experiment: Inhibition of human cathepsin S at 300 uM preincubated for 30 mins followed by Biot-(PEG)2-Ahx-LeuValGly-DMK addition measured after 1 hr by chemiluminescence assay.
Target sequence in this assay (P25774 115-331 limits assumed): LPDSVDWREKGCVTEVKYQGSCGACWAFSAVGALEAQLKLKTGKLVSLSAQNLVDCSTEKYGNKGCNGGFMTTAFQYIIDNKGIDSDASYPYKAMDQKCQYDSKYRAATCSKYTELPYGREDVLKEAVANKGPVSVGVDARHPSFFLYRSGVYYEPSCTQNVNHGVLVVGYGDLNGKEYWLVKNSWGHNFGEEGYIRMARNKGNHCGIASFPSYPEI
Test [13] concerns the target T5, Cathepsin S. In words: (§1) Reversible competitive inhibition of human cathepsin S using fluorogenic AMC-derived peptide substrate assessed as reduction in residual activity at pH 5.5 preincubated for 30 mins followed by substrate addition. The method in brief: (§2)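 Ki values for cathepsin S determined at pH 5.5 and again at pH 7.4, a pH at which this enzyme stays stable and active, to compare the two conditions.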
Target sequence in this assay (P25774 115-331 limits assumed): as above

The target in test [14] is T5, Cathepsin S. In words: Reversible inhibition of human cathepsin S at 300 uM in presence of excess Z-LR-AMC.
Target sequence in this assay (P25774 115-331 limits assumed): as above
In test [15] the target is T5, Cathepsin S. Described as §1. Particulars: read-out: Ki. The method in brief:
as §2
Target sequence in this assay (P25774 whole entry): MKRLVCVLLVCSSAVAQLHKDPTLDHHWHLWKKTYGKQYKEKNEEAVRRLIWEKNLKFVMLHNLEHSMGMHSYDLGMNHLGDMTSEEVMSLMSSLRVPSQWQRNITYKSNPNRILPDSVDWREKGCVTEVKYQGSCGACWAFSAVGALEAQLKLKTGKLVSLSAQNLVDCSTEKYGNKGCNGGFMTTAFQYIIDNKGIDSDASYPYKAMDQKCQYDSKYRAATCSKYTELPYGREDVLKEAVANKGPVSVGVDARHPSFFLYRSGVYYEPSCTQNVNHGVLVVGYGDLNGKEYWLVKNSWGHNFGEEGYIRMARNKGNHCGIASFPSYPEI

In test [16] the target is T5, Cathepsin S. In words: Reversible competitive inhibition of human cathepsin S using fluorogenic AMC-derived peptide substrate assessed as reduction in residual activity at pH 7.4 preincubated for 30 mins followed by substrate addition. The following applies: read-out: Ki. The essentials:
as §2
Target sequence in this assay (P25774 whole entry): as above

Another test concerns the target T6, Cathepsin K (Homo sapiens, UniProt P43235).
T6 sequence (P43235 whole entry): T1 sequence (whole entry)
As to the kind of experiment: Reversible competitive inhibition of human cathepsin K using fluorogenic AMC-derived peptide substrate assessed as reduction in residual activity preincubated for 30 mins followed by substrate addition. The method in brief: (§3)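 Inhibition constants (Ki) determined at pH 5.5, with reversibility and competitive mode also assessed.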

Test [17] deals with T4, Procathepsin L. As to the kind of experiment: Reversible competitive inhibition of human cathepsin L using fluorogenic AMC-derived peptide substrate assessed as reduction in residual activity preincubated for 30 mins followed by substrate addition. The method in brief: as §3
Target sequence in this assay (P07711 whole entry): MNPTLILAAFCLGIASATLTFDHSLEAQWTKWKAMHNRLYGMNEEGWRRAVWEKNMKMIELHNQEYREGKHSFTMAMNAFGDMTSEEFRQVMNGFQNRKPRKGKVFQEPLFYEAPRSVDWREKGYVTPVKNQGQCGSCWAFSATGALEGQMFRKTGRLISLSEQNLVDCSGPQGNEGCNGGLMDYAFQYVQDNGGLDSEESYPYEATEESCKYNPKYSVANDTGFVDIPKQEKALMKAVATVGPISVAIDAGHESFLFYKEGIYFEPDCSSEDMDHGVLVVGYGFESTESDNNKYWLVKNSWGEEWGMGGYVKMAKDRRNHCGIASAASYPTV
Another test has as its target T7, Pro-cathepsin H (Homo sapiens, UniProt P09668).
T7 sequence (P09668 whole entry): T3 sequence (whole entry)
As to the kind of experiment: Reversible competitive inhibition of human cathepsin H using fluorogenic AMC-derived peptide substrate assessed as reduction in residual activity preincubated for 30 mins followed by substrate addition.

The target in test [18] is T5, Cathepsin S. In words: Inhibition of human cathepsin S using fluorogenic AMC-derived peptide substrate assessed as reduction in residual activity preincubated for 30 mins followed by substrate addition.
Target sequence in this assay (P25774 115-331 limits assumed): as the sequence (P25774 115-331 limits assumed) above

72 kDa type IV collagenase (Homo sapiens), sequence (P08253 110-660 limits assumed): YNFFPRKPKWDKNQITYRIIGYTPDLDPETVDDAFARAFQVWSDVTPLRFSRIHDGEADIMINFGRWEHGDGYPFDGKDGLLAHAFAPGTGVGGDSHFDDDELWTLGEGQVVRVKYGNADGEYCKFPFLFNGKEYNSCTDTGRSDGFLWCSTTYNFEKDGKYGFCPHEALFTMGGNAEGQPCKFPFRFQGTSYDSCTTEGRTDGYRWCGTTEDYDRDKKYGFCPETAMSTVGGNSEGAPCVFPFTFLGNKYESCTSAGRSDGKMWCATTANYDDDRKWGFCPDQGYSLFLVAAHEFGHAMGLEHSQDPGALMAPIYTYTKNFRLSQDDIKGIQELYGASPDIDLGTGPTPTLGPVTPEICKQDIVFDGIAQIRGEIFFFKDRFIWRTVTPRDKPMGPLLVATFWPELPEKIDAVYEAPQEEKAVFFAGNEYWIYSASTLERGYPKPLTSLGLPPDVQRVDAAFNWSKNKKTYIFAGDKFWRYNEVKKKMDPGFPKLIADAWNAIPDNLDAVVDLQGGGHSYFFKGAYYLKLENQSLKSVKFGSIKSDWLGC

Turning to `CC(C)C[C@H](NC(=O)[C@@H]1O[C@H]1C(=O)O)C(=O)NCCCCN=C(N)N`, the inhibition result in test [1] and in test [2] was “Active” throughout. The Activity in test [3] and in test [4] was 100% throughout.
Usually Ki stands for the equilibrium dissociation constant of an inhibitor or competing ligand from its target. Turning to `CSCC[C@H](NC(=O)[C@@H]1CCCN1C(=O)[C@H](Cc1c[nH]cn1)NC(=O)[C@H](Cc1c[nH]c2ccccc12)NC(=O)[C@H](CCCNC(=N)N)NC(=O)CNC(C)=O)C(=O)NCc1cn([C@@H](C)C(=O)N2CCC[C@H]2C(=O)N[C@@H](Cc2c[nH]c3ccccc23)C(=O)N[C@@H](CCC(=O)O)C(=O)N[C@H](C)C(=O)N[C@H](CCCNC(=N)N)C(N)=O)nn1`, the inhibition entry (at Trypsin (Homo sapiens); in the test filed under Homo sapiens; in [5]; in [6]; in test [7]; in [8]) was “inactive” each time. Moreover, the inhibition result (in [9]; on Cathepsin S [14]) was “inactive” each time. In addition, the inhibition entry (in [10]; at Procathepsin L [11]; at Cathepsin S [12]; on Cathepsin S [13]; at Cathepsin S [18]) was “Active” throughout. In addition, the Ki at Cathepsin S [15] is 15 µM; on Cathepsin S [16] it was 42 µM; on Cathepsin K, 10 µM; at Procathepsin L [17], 30 µM; at Pro-cathepsin H it was “Not Active”.
Take `CCCNC(=O)[C@H]1O[C@@H]1C(=O)N[C@H](C(=O)N1CCC[C@H]1C(=O)O)[C@@H](C)CC`: the Activity in test [3] and in [4] was less than 0.5% each time.
